According to ChEMBL document CHEMBL1156779, “Biotin derivatives carrying two chelating DOTA units. Synthesis, in vitro evaluation of biotinidases resistance, avidin binding, and radiolabeling tests” (J Med Chem, 2010):

Assays:
[1] = Binding affinity to avidin by thermal stability study
How it was run: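 Far-UV CD of avidin/ligand complexes. Thermal unfolding followed by the fall in dichroic signal at 225 nm over 25-95 °C. Settings: bandwidth 1 nm, response 0.5 s, data pitch 1 °C, slope 10 °C/min. Full spectrum (195-260 nm) recorded every 5 °C increment, each spectrum an average of three. Inflection point of the melting curve taken as the read-out.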

[2] = Displacement of HABA from avidin
How it was run: (§1)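 HABA competition in cuvettes. HABA/avidin complex formed at final avidin 7.6 μM and […], then competitors added at various concentrations. Absorbance read at 500 nm. Triplicate runs. % inhibition computed from absorbance with competitor against absorbance without competitor, each corrected for the blank without HABA/Av complex.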

[3] = Displacement of HABA from avidin at 31 uM; how it was run: as §1
[4] = system: Serum; assay: Stability in normal mouse serum after 2 hrs; assay type: ADME, cell-free
How it was run: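 Freshly collected normal mouse serum (50 μL) used as biotinidase source, mixed with sample and brought to 500 μL in 100 mM sodium acetate pH 5.5. Incubated at 37 °C for up to 2 h. Aliquots taken before and after incubation, diluted 10-fold in 0.08% TFA, then analysed by C18 RP-HPLC-ESI-MS (2-60% B over 20 min, 0.2 mL/min) for release of free biotin and recovery of parent.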

For `O=C(O)CN1CCN(CC(=O)O)CCN(CC(=O)NCCCN(CCCNC(=O)CN2CCN(CC(=O)O)CCN(CC(=O)O)CCN(CC(=O)O)CC2)CC(=O)Nc2ccc(C(=O)NCCCCC(NC(=O)CCCC[C@@H]3SC[C@@H]4NC(=O)N[C@@H]43)C(=O)O)cc2)CCN(CC(=O)O)CC1` (stereo partly drawn), the Stability [1] was > 95 °C, the Activity [2] was “Dose-dependent effect” and the inhibition [3] was 97%. The Stability [4] was “Stable”.
In the case of `O=C(O)CCCC[C@@H]1SC[C@@H]2NC(=O)N[C@@H]21`, the inhibition [3] is reported as 100%.
For `O=C(O)CN1CCN(CC(=O)O)CCN(CC(=O)NCCCN(CCCNC(=O)CN2CCN(CC(=O)O)CCN(CC(=O)O)CCN(CC(=O)O)CC2)CC(=O)NCCCCCCNCCCCC[C@@H]2SC[C@@H]3NC(=O)N[C@@H]32)CCN(CC(=O)O)CC1`, the Stability [1] was 90 °C, the Activity [2] was “Dose-dependent effect” and the inhibition [3] was 66%.
For `O=C(O)CN1CCN(CC(=O)O)CCN(CC(=O)NCCCCCCN(CCCCCCNC(=O)CN2CCN(CC(=O)O)CCN(CC(=O)O)CCN(CC(=O)O)CC2)CC(=O)NCCCCCCNCCCCC[C@@H]2SC[C@@H]3NC(=O)N[C@@H]32)CCN(CC(=O)O)CC1`, the Activity [2] was “Dose-dependent effect” and the inhibition [3] was 64%.
In the case of `O=C(O)CN1CCN(CC(=O)O)CCN(CC(=O)NCCCN(CCCNC(=O)CN2CCN(CC(=O)O)CCN(CC(=O)O)CCN(CC(=O)O)CC2)CC(=O)NCCCCC(NC(=O)CCCC[C@@H]2SC[C@@H]3NC(=O)N[C@@H]32)C(=O)O)CCN(CC(=O)O)CC1` (stereo partly drawn), the Stability [1] is reported as > 95 °C, the Activity [2] is reported as “Dose-dependent effect” and the inhibition [3] is reported as 95%.
